Laboratory results taken from ChEMBL document CHEMBL1132442, “Preparation and characterization of novel trans-[PtCl(2)(amine)(isopropylamine)] compounds: cytotoxic activity and apoptosis induction in ras-transformed cells” (J Med Chem, 1999).

Tests used:
[1] = tested on: Vero; test: Cytotoxicity against […] cell line VERO(obtained by MTT assay).; type: functional, cell-based, Chlorocebus sabaeus
Method in brief: (§1)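 MTT survival assay: compounds added to cultured cells at final 0–200 μM, read 24 h later by absorbance at 520 nm. IC50 from plots of % survival versus concentration (μM). Quadruplicate experiments. Compound stocks 1 mg/mL in PBS, freshly prepared.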

[2] = tested on: PAM212; test: Cytotoxicity against murine keratinocytes transformed with the H-ras oncogene Pam212-ras (cis-DDP resistant) (obtained by MTT assay).; type: functional, cell-based, Mus musculus; method in brief: as §1
[3] = tested on: PAM212; test: Cytotoxicity against normal murine keratinocytes Pam212 (obtained by MTT assay).; type: functional, cell-based, Mus musculus; method in brief: as §1
[4] = tested on: HeLa; test: Cytotoxicity against human cervix epithelial carcinoma cell line HeLa (obtained by MTT assay).; type: functional, cell-based; method in brief: as §1
[5] = tested on: HL-60; test: Cytotoxicity against human promyelocytic leukemia cell line HL-60 (obtained by MTT assay).; type: functional, cell-based; method in brief: as §1
[6] = tested on: Jurkat; test: Cytotoxicity against human acute T-cell leukemia cell line JURKAT (obtained by MTT assay).; type: functional, cell-based; method in brief: as §1
[7] = tested on: Vero; test: Cytotoxicity against […] cell line VERO (obtained by MTT assay).; type: functional, cell-based, Chlorocebus sabaeus; method in brief: as §1

CISPLATIN showed an IC50 [1] of 50 µM, an IC50 [2] of 156 µM and an IC50 [3] of 114 µM. The IC50 [4] was 38 µM, the IC50 [5] was 25 µM and the IC50 [6] was 7 µM.
Substance TRANSPLATIN has an IC50 [1] of 148 µM, an IC50 [2] of 164 µM and an IC50 [3] of 123 µM. It also gave an IC50 [4] of 89 µM, an IC50 [5] of 50 µM and an IC50 [6] of 22 µM.
“Trans-[PtCl2(butylamine)(isopropylamine)]” gave an IC50 [1] of 46 µM, an IC50 [2] of 21 µM and an IC50 [3] of 71 µM. It also gave an IC50 [4] of 35 µM, an IC50 [5] of 18 µM and an IC50 [6] of 7 µM.
“Trans-[PtCl2(dimethylamine)isopropylamine)] (tdmaipa)” showed an IC50 [2] of 6 µM, an IC50 [3] of 56 µM and an IC50 [4] of 32 µM. For the same substance, the IC50 [5] was 17 µM, the IC50 [7] was 47 µM and the IC50 [6] was 5 µM.
With “Trans-[PtCl2(isopropylamine)(propylamine)]” the IC50 [1] was 52 µM, the IC50 [2] was 32 µM and the IC50 [3] was 50 µM. For the same substance, the IC50 [4] was 43 µM, the IC50 [5] was 20 µM and the IC50 [6] was 5 µM.
